Laboratory results taken from ChEMBL document CHEMBL4190330, “Discovery of Potent and Selective A2A Antagonists with Efficacy in Animal Models of Parkinson's Disease and Depression” (ACS Med Chem Lett, 2017).

How the values were obtained:
Adenosine receptor A2a [1] = molecular target: T1, Adenosine receptor A2a (Homo sapiens, UniProt P29274); experiment: Displacement of [3H]ZM241385 from human A2A receptor expressed in HEK293 cell membranes after 90 mins radioligand binding assay
Outline: (§1)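 Membranes from HEK-293 cells overexpressing the relevant human adenosine receptor subtype; all points in triplicate; Ki derived from 8-concentration IC50 curves.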

[2] = molecular target: T2, Adenosine receptor A1 (Homo sapiens) (UniProt P30542); experiment: Displacement of [3H]-DPCPX from human A1 receptor expressed in HEK293 cell membranes at 1 uM after 90 mins radioligand binding assay relative to control
T2 sequence (whole entry): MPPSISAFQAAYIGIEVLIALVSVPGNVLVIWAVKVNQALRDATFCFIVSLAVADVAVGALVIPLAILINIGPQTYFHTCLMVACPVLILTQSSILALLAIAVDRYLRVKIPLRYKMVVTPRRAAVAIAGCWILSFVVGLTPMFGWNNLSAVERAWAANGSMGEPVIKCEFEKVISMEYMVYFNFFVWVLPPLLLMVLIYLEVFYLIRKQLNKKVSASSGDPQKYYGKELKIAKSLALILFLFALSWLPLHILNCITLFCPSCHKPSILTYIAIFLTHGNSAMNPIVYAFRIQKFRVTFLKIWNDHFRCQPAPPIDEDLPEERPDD

Adenosine receptor A2a [3] = molecular target: T1, Adenosine receptor A2a; experiment: Antagonist activity at human A2A receptor expressed in HEK293 cell membranes assessed as reduction in CGS-21680-induced cAMP level pretreated for 15 mins followed by CGS-21680 addition measured after 30 mins by HTRF assay; format: functional, cell-based
Outline: (§2)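 HTRF-based cAMP functional assay; each compound tested at 12 concentrations, every point in triplicate; Ki given as mean of two independent experiments (n=2).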

Adenosine receptor A2a [4] = molecular target: Adenosine receptor A2a (Rattus norvegicus, UniProt P30543); experiment: Antagonist activity at rat A2A receptor assessed as reduction in CGS-21680-induced cAMP level pretreated for 15 mins followed by CGS-21680 addition measured after 30 mins by HTRF assay; format: functional; outline: as §2
Adenosine receptor A2a (Rattus norvegicus, UniProt P30543), sequence (P30543 whole entry): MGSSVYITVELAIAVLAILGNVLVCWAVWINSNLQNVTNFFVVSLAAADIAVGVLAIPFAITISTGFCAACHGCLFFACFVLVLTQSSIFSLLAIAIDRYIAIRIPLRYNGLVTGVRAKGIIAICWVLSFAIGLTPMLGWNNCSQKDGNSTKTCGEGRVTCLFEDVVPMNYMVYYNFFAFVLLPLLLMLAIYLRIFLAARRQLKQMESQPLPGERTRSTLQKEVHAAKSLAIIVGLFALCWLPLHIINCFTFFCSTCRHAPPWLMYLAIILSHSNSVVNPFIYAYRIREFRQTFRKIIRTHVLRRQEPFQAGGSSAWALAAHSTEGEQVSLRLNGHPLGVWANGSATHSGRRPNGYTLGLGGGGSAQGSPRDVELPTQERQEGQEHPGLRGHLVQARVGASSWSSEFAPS

[5] = Metabolic stability in rat liver microsomes; format: ADME, microsome
[6] = Metabolic stability in human liver microsomes; format: ADME, microsome
Adenosine receptor A1 = molecular target: T3, Adenosine receptor A1 (Homo sapiens, UniProt P30542); experiment: Displacement of [3H]-DPCPX from human A1 receptor expressed in HEK293 cell membranes after 90 mins radioligand binding assay; outline: as §1
T3 sequence (P30542 whole entry): T2 sequence (whole entry)

Homo sapiens [7] = species on record: Homo sapiens; experiment: Selectivity ratio of Ki for displacement of [3H]-DPCPX from human A1 receptor expressed in HEK293 cell membranes to Ki for displacement of [3H]ZM241385 from human A2A receptor expressed in HEK293 cell membranes
Outline: (§3)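 Radioligand binding used membranes from HEK-293 cells overexpressing each human adenosine receptor isoform. Points were run in triplicate, and 8-concentration IC50 curves were plotted to give Ki. The selectivity value is the Ki at the off-target isoform divided by the Ki at hA2A.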

Homo sapiens [8] = species on record: Homo sapiens; experiment: Selectivity ratio of Ki for displacement of [3H]-MRS-1754 from human A2B receptor expressed in HEK293 cell membranes to Ki for displacement of [3H]ZM241385 from human A2A receptor expressed in HEK293 cell membranes; outline: as §3
Homo sapiens [9] = species on record: Homo sapiens; experiment: Selectivity ratio of Ki for displacement of [3H]-HEMADO from human A3 receptor expressed in HEK293 cell membranes to Ki for displacement of [3H]ZM241385 from human A2A receptor expressed in HEK293 cell membranes; outline: as §3
[10] = Solubility of the compound at pH 7.4; format: physicochemical; details: buffer

T1 sequence (P29274 whole entry): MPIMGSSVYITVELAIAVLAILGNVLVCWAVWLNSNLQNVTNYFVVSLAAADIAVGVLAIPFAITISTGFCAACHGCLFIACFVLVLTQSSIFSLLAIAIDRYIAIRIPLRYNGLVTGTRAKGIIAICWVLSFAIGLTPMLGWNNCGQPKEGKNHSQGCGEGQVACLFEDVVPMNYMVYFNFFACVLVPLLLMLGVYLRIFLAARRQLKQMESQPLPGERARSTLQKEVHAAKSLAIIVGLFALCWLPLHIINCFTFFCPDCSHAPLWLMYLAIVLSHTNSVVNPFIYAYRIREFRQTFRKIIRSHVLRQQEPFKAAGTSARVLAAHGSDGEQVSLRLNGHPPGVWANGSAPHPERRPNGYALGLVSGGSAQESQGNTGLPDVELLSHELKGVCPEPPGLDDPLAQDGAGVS

| SMILES | Ki (Adenosine receptor A2a [1]) | inhibition [2] | Ki (Adenosine receptor A2a [3]) | Ki (Adenosine receptor A2a [4]) | Stability [5] | Stability [6] | Ki (Adenosine receptor A1) | Ratio Ki (Homo sapiens [7]) | Ratio Ki (Homo sapiens [8]) | Ratio Ki (Homo sapiens [9]) | solubility [10] |
| --- | --- | --- | --- | --- | --- | --- | --- | --- | --- | --- | --- |
| Cn1c(=O)n(CCN2CCN(c3ccc(OC(F)F)cc3)CC2)c2nc(N)n3nc(-c4ccco4)nc3c21 | 1.9 nM | 34% | 0.27 nM | 1.07 nM | Stable | Stable | – | – | – | – | – |
| COc1ccc(N2CCN(CCn3c(=O)n(C)c4c3nc(N)n3nc(-c5ccco5)nc43)CC2)c(F)c1 | 0.4 nM | 45% | 0.06 nM | 0.06 nM | Stable | Stable | – | – | – | – | – |
| Cn1c(=O)n(CCN2CCN(c3ccc(C#N)cc3)CC2)c2nc(N)n3nc(-c4ccco4)nc3c21 | 0.6 nM | – | 0.3 nM | 1.15 nM | Stable | Stable | 5000 nM | > 8000 | > 8000 | > 8000 | < 2 µM |
| Cn1c(=O)n(CCN2CCN(c3ccc(OC4CCOCC4)cc3)CC2)c2nc(N)n3nc(-c4ccco4)nc3c21 | 0.3 nM | 56% | 0.26 nM | – | Stable | Stable | – | – | – | – | – |
| Cn1c(=O)n(CCN2CCN(c3ccc(C(F)(F)F)cc3)CC2)c2nc(N)n3nc(-c4ccco4)nc3c21 | 3.1 nM | 57% | – | – | Stable | Stable | – | – | – | – | – |
| Cn1c(=O)n(CCN2CCN(c3ccc(C#N)c(F)c3)CC2)c2nc(N)n3nc(-c4ccco4)nc3c21 | 0.5 nM | 50% | 0.4 nM | – | Stable | Stable | – | – | – | – | – |
| COCCOc1ccc(N2CCN(CCn3c(=O)n(C)c4c3nc(N)n3nc(-c5ccco5)nc43)CC2)cc1F | 0.7 nM | 68% | – | – | Stable | Stable | – | – | – | – | – |
| COCCOc1ccc(N2CCN(CCn3c(=O)n(C)c4c3nc(N)n3nc(-c5ccco5)nc43)CC2)cc1 | 2 nM | – | 0.42 nM | 0.28 nM | Stable | Stable | 1700 nM | 850 | > 3000 | > 2000 | < 6 µM |
| COCC(C)Oc1ccc(N2CCN(CCn3c(=O)n(C)c4c3nc(N)n3nc(-c5ccco5)nc43)CC2)cc1 (stereo not given) | 0.4 nM | 56% | 1.5 nM | 0.42 nM | Stable | Stable | – | – | – | – | – |
| Cc1ccc(N2CCN(CCn3c(=O)n(C)c4c3nc(N)n3nc(-c5ccco5)nc43)CC2)cc1 | 1.4 nM | 45% | 1.1 nM | 0.74 nM | Stable | Stable | – | – | – | – | – |
| COc1ccc(N2CCN(CCn3c(=O)n(C)c4c3nc(N)n3nc(-c5ccco5)nc43)CC2)cc1 | 1 nM | 58% | 0.21 nM | 0.58 nM | Stable | Stable | – | – | – | – | – |
| Cc1ccc(N2CCN(CCn3c(=O)n(C)c4c3nc(N)n3nc(-c5ccco5)nc43)CC2)nc1 | 1.7 nM | 61% | 0.4 nM | 0.65 nM | Stable | Stable | – | – | – | – | – |
| Cn1c(=O)n(CCN2CCN(c3ccc(F)cc3F)CC2)c2nc(N)n3nc(-c4ccco4)nc3c21 | 1 nM | 32% | 0.07 nM | – | Stable | Stable | – | – | – | – | – |
| COCCOc1ccc(N2CCN(CCn3c(=O)n(C)c4c3nc(N)n3nc(-c5nccs5)nc43)CC2)cc1 | 6.4 nM | 19% | 1.2 nM | 11.1 nM | Stable | Stable | – | – | – | – | – |
| Cn1c(=O)n(CCN2CCN(c3ccc(OC4CCOC4)cc3)CC2)c2nc(N)n3nc(-c4ccco4)nc3c21 (stereo not given) | 0.2 nM | 49% | 0.22 nM | – | Stable | Stable | – | – | – | – | – |
| COCCOc1cccc(N2CCN(CCn3c(=O)n(C)c4c3nc(N)n3nc(-c5ccco5)nc43)CC2)c1 | 0.5 nM | 63% | 0.5 nM | 3.9 nM | Stable | Stable | – | – | – | – | – |
| COc1ccc(N2CCN(CCn3c(=O)n(C)c4c3nc(N)n3nc(-c5ccco5)nc43)CC2)cn1 | 4.5 nM | 61% | – | – | Stable | Stable | – | – | – | – | – |
| COCCOc1cc(F)c(N2CCN(CCn3c(=O)n(C)c4c3nc(N)n3nc(-c5ccco5)nc43)CC2)cc1F | 0.9 nM | 58% | 1.2 nM | – | Stable | Stable | – | – | – | – | – |
| Cn1c(=O)n(CCN2CCN(c3nc(C(F)(F)F)cs3)CC2)c2nc(N)n3nc(-c4ccco4)nc3c21 | 1.2 nM | 58% | 0.9 nM | – | Stable | Stable | – | – | – | – | – |
| COCCOc1c(F)cc(N2CCN(CCn3c(=O)n(C)c4c3nc(N)n3nc(-c5ccco5)nc43)CC2)cc1F | 0.6 nM | 65% | – | – | Stable | Stable | – | – | – | – | – |
| Cn1c(=O)n(CCN2CCN(c3ccc(OC4CC4)cc3)CC2)c2nc(N)n3nc(-c4ccco4)nc3c21 | 0.3 nM | 50% | 0.25 nM | – | Stable | Stable | – | – | – | – | – |
| Cn1c(=O)n(CCN2CCN(c3ccc(OCCOC4CC4)cc3)CC2)c2nc(N)n3nc(-c4ccco4)nc3c21 | 2 nM | 66% | – | – | Stable | Stable | – | – | – | – | – |
| Cc1nc2cc(N3CCN(CCn4c(=O)n(C)c5c4nc(N)n4nc(-c6ccco6)nc54)CC3)c(F)cc2o1 | 0.4 nM | 48% | 0.15 nM | 0.05 nM | Stable | Stable | – | – | – | – | – |
| COCC(C)(C)Oc1ccc(N2CCN(CCn3c(=O)n(C)c4c3nc(N)n3nc(-c5ccco5)nc43)CC2)cc1 | 0.5 nM | 36% | 2.1 nM | 0.72 nM | Stable | Stable | – | – | – | – | – |
